pIC50: −log10 of the molar value.
What was measured:
[1] = Inhibition of recombinant Mycobacterium tuberculosis PTPB using pNPP as substrate by spectrophotometric method
How it was run: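 Recombinant enzyme made in-house. Substrate pNPP in 50 mM 3,3-dimethylglutarate buffer, pH 7.0, with 1 mM EDTA and 150 mM NaCl, at 25 °C, screened in 96-well format. p-Nitrophenol product read at 405 nm. Non-enzymatic pNPP hydrolysis was corrected using a control without enzyme.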

[2] = molecular target: T1, Tyrosine-protein phosphatase non-receptor type 11 (Homo sapiens, UniProt Q06124); test: Inhibition of recombinant SHP2 (unknown origin) using pNPP as substrate by spectrophotometric method
T1 sequence (Q06124 whole entry): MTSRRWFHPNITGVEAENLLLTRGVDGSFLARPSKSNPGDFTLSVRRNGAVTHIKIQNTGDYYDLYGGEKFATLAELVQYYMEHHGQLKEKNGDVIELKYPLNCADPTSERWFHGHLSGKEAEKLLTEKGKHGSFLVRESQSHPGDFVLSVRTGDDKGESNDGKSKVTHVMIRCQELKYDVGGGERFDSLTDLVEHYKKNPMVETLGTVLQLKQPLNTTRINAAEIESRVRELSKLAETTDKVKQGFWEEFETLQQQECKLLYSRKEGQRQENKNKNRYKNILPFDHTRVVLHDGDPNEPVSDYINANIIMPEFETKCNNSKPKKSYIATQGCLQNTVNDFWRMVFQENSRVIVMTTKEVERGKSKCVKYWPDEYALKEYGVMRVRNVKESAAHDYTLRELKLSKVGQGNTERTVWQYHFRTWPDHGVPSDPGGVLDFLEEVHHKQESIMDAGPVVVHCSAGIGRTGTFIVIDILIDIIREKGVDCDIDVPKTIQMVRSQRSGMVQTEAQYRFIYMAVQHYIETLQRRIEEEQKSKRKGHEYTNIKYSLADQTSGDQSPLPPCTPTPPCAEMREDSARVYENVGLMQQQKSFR
How it was run: (§1)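 Recombinant PTP prepared in-house, assayed with pNPP substrate in 50 mM 3,3-dimethylglutarate buffer pH 7.0 containing 1 mM EDTA and 150 mM NaCl at 25 °C, in 96-well format. p-Nitrophenol product was quantified by absorbance at 405 nm. Non-enzymatic pNPP hydrolysis was corrected using a no-enzyme control.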

[3] = molecular target: T2, Tyrosine-protein phosphatase non-receptor type 1 (Homo sapiens, UniProt P18031); test: Inhibition of recombinant PTP1B (unknown origin) using pNPP as substrate by spectrophotometric method; how it was run: as §1
T2 sequence (P18031 whole entry): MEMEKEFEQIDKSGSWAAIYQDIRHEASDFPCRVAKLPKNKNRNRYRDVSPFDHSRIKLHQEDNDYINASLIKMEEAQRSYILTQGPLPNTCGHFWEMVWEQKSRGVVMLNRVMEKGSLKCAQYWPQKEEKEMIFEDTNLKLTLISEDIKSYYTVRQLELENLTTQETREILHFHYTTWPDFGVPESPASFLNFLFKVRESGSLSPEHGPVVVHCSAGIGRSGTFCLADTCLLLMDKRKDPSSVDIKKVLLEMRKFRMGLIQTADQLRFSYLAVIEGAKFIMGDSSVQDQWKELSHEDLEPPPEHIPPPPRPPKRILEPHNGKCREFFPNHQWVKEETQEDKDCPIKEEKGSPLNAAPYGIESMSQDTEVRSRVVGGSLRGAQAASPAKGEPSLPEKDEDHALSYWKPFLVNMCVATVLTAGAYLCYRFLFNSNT

[4] = molecular target: T3, Receptor-type tyrosine-protein phosphatase C (Homo sapiens, UniProt P08575); test: Inhibition of recombinant CD45 (unknown origin) using pNPP as substrate by spectrophotometric method; how it was run: as §1
T3 sequence (P08575 whole entry): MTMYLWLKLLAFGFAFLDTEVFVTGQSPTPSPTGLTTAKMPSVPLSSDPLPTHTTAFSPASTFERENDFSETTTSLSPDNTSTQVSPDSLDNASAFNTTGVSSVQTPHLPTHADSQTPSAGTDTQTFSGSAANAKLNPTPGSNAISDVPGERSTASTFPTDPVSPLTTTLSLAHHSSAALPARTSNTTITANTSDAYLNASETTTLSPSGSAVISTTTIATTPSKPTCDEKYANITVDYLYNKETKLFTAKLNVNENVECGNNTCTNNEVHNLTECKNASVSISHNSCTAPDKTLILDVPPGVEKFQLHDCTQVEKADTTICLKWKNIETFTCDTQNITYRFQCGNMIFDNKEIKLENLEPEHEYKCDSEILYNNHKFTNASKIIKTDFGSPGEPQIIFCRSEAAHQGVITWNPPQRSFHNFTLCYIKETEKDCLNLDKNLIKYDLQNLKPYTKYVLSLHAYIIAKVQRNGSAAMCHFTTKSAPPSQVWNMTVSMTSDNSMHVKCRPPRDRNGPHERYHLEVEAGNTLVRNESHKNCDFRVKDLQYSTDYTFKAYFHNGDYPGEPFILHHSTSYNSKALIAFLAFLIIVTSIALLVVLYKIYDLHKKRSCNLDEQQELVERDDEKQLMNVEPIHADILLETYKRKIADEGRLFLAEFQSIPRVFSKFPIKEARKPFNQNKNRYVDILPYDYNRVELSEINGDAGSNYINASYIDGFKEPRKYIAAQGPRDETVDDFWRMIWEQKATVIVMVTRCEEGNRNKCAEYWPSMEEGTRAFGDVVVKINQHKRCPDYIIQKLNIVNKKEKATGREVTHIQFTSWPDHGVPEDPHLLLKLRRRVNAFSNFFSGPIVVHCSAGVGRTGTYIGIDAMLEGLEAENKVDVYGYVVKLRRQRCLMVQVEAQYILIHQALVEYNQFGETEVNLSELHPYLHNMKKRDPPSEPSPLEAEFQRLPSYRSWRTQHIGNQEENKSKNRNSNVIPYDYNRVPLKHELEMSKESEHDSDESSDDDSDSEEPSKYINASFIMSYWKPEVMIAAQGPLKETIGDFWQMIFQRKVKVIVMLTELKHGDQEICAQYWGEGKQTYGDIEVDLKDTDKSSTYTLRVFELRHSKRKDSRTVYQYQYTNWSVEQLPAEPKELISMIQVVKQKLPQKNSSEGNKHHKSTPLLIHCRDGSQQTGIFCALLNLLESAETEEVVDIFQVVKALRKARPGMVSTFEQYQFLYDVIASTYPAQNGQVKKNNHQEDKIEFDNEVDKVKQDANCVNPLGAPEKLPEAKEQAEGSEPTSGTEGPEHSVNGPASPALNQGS

[5] = molecular target: T4, Tyrosine-protein phosphatase non-receptor type 22 (Homo sapiens, UniProt Q9Y2R2); test: Inhibition of recombinant LYP (unknown origin) using pNPP as substrate by spectrophotometric method; how it was run: as §1
T4 sequence (Q9Y2R2 whole entry): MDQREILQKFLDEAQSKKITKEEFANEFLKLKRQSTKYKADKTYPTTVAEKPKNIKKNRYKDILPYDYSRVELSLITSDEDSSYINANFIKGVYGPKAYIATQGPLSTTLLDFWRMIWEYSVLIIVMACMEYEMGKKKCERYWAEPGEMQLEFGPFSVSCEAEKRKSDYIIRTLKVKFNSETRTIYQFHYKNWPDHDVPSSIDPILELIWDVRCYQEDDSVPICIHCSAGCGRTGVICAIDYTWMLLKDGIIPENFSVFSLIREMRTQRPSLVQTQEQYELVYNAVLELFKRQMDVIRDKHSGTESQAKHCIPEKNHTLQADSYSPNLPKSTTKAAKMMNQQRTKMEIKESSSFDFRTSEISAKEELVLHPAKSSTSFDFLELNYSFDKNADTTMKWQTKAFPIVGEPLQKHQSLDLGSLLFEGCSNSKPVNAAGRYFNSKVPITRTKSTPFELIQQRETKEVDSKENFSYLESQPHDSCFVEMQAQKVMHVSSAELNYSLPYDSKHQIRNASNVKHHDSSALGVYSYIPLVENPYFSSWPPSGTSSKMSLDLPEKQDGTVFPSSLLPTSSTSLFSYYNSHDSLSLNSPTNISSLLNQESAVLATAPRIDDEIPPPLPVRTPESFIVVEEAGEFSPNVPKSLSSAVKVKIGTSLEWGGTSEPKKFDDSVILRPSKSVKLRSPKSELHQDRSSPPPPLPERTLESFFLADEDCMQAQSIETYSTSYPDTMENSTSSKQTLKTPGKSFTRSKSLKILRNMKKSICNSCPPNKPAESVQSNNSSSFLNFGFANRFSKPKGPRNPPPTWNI

[6] = molecular target: Tyrosine-protein phosphatase non-receptor type 13 (Homo sapiens, UniProt Q12923); test: Inhibition of recombinant FAP1 (unknown origin) using pNPP as substrate by spectrophotometric method; how it was run: as §1
Tyrosine-protein phosphatase non-receptor type 13, sequence (Q12923 whole entry): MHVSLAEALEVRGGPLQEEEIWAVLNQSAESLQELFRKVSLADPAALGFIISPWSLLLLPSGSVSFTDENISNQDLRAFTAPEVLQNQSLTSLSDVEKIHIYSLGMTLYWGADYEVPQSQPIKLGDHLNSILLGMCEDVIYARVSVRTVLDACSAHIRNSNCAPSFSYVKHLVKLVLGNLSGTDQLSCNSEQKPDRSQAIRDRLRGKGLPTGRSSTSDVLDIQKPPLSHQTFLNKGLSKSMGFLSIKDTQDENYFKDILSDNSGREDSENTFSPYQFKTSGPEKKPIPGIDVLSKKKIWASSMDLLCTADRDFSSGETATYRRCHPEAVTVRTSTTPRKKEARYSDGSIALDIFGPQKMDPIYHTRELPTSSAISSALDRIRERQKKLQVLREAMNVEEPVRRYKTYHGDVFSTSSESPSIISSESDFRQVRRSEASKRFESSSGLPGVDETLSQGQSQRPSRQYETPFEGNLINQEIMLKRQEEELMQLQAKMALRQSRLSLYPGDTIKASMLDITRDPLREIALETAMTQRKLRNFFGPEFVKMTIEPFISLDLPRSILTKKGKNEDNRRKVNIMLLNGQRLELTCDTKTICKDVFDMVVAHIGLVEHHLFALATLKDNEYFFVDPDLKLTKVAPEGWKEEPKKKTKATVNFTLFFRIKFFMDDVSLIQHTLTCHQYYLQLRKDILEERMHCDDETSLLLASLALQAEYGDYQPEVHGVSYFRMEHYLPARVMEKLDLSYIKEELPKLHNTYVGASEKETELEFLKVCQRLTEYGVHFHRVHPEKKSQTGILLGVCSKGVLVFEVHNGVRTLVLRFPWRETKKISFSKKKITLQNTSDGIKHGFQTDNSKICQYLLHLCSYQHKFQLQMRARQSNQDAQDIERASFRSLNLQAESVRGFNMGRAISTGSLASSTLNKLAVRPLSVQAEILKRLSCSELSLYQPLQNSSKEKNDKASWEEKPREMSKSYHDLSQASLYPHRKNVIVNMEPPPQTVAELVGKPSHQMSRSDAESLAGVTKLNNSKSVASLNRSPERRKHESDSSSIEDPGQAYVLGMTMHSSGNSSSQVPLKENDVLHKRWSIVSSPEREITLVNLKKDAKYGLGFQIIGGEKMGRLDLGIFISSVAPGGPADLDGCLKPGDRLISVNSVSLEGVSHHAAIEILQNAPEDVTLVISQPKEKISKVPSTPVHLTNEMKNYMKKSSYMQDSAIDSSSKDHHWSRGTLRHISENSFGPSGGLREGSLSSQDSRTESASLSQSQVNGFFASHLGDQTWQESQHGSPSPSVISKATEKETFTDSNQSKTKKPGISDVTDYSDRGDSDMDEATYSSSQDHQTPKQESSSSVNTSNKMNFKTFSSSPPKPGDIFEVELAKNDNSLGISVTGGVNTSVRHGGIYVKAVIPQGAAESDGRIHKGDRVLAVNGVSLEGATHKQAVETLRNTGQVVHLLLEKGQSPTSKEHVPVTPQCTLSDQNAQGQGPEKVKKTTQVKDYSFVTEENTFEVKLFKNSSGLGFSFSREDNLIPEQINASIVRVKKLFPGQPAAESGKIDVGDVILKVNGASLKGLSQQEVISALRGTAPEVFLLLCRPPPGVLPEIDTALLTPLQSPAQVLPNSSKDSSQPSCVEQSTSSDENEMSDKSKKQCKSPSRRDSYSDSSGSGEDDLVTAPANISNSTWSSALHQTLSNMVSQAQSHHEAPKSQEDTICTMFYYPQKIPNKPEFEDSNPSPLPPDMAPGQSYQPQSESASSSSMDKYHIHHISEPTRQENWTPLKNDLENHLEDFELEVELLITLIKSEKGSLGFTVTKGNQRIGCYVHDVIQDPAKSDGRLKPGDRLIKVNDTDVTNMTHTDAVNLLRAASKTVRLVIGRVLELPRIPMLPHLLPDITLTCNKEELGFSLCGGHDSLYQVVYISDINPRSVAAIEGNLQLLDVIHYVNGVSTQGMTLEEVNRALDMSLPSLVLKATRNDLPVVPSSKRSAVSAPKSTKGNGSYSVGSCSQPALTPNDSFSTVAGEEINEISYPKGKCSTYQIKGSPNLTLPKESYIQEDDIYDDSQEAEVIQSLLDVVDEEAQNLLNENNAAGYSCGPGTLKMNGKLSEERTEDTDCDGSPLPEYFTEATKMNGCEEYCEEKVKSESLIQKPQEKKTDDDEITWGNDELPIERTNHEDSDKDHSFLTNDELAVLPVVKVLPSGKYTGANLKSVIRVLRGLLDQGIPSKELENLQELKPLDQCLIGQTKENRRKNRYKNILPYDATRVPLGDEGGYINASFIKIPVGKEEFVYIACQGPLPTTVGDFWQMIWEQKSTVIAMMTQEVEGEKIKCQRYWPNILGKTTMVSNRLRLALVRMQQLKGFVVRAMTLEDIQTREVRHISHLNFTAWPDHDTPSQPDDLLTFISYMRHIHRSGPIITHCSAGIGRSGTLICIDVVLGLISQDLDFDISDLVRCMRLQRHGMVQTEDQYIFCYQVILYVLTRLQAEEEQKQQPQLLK

Row | Structure (SMILES) | pIC50 [1] | pIC50 [2] | pIC50 [3] | pIC50 [4] | pIC50 [5] | pIC50 [6]
1 | O=C(COc1ccc2cc(C(O)(C(F)(F)F)C(F)(F)F)c(O)cc2c1)NC1c2ccccc2-c2ccccc21 | 5.03 | 5.16 | 4.86 | 5.18 | 5.12 | 5.25
2 | Oc1c(-c2ccccc2)cccc1C(O)(C(F)(F)F)C(F)(F)F | 3.83 | 3.87 | 3.37 | 3.80 | 3.57 | 3.35
3 | Cc1ccc(O)c(C(O)(C(F)(F)F)C(F)(F)F)c1 | 3.75 | 3.70 | 3.44 | 3.68 | 3.52 | 3.34
4 | CC(C)c1ccc(NC(=O)COc2ccc3cc(C(O)(C(F)(F)F)C(F)(F)F)c(O)cc3c2)cc1 | 5.14 | 5.07 | 4.76 | 5.11 | 5.06 | 5.19
5 | OC(c1ccccc1)(C(F)(F)F)C(F)(F)F | < 3.30 | < 3.30 | < 3.30 | < 3.30 | < 3.30 | < 3.30
6 | O=C(COc1ccc2cc(C(O)(C(F)(F)F)C(F)(F)F)c(O)cc2c1)NC12CC3CC(CC(C3)C1)C2 | < 4.70 | 5.05 | 4.83 | 5.12 | 5.00 | 5.13
7 | Oc1ccc(-c2ccccc2)cc1C(O)(C(F)(F)F)C(F)(F)F | 3.45 | 3.41 | < 3.30 | < 3.30 | < 3.30 | < 3.30
8 | Oc1cc(-c2ccccc2)ccc1C(O)(C(F)(F)F)C(F)(F)F | < 3.30 | < 3.30 | < 3.30 | < 3.30 | < 3.30 | < 3.30
9 | O=C(COc1ccc2cc(C(O)(C(F)(F)F)C(F)(F)F)c(O)cc2c1)NCCc1ccc(Cl)cc1Cl | 5.29 | 5.17 | 4.90 | 5.28 | 5.16 | 5.37
10 | O=C(COc1ccc2cc(C(O)(C(F)(F)F)C(F)(F)F)c(O)cc2c1)NC1CC1 | < 4.70 | < 4.70 | < 4.70 | < 4.70 | < 4.70 | < 4.70
